Values joined by “and” are separate entries in the source; they are usually repeats but may differ in a detail not shown here. Identical values can stand only once.
Assays:
D(2) dopamine receptor [1] = biological target: T1, D(2) dopamine receptor (Rattus norvegicus, UniProt P61169); test: Formation of cAMP on Dopamine receptor D2 in vitro in rat intermediate lobe; type: functional
D(2) dopamine receptor [2] = biological target: T1, D(2) dopamine receptor; test: Binding affinity was determined by measuring the ability to displace [125I]N-(p-aminophenethyl)-spiroperidol from Dopamine receptor D2 in rat caudate (in vitro)
Summary of the method: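 Homogenized rat caudate was the tissue, and [¹²⁵I]-N-(p-aminophenethyl)spiroperidol was the radioligand displaced. Values are means with the SEM range.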

D(1A) dopamine receptor = D(1A) dopamine receptor (Rattus norvegicus, UniProt P18901); test: Binding affinity was determined by measuring the ability to displace [125I]SCH-23982 from Dopamine receptor D1 in rat caudate (in vitro)
Summary of the method: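 Homogenized rat caudate was used as the tissue source. [¹²⁵I]SCH23982 was the displaced radioligand, and affinity was expressed as Ki. Values are means with the SEM range.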

[3] = biological target: D(2) dopamine receptor (Rattus norvegicus) (UniProt P61169); test: Percent intrinsic activity was determined by measuring the formation of cAMP on Dopamine receptor D2 in vitro in rat intermediate lobe; type: functional
D(2) dopamine receptor (Rattus norvegicus), sequence (P61169 whole entry): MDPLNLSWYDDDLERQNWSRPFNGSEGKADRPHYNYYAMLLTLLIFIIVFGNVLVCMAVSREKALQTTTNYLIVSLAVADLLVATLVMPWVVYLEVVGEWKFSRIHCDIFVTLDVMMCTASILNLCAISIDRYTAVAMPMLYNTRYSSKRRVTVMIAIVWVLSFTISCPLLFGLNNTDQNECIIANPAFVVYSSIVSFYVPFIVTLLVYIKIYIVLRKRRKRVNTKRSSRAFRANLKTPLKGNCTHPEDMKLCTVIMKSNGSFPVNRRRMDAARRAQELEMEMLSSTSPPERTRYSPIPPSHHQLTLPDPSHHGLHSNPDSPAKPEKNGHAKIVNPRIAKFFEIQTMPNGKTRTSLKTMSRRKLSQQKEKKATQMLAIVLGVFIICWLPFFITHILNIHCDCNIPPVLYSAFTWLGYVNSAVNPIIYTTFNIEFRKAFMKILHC

T1 sequence (P61169 whole entry): as above
D(1A) dopamine receptor, sequence (P18901 whole entry): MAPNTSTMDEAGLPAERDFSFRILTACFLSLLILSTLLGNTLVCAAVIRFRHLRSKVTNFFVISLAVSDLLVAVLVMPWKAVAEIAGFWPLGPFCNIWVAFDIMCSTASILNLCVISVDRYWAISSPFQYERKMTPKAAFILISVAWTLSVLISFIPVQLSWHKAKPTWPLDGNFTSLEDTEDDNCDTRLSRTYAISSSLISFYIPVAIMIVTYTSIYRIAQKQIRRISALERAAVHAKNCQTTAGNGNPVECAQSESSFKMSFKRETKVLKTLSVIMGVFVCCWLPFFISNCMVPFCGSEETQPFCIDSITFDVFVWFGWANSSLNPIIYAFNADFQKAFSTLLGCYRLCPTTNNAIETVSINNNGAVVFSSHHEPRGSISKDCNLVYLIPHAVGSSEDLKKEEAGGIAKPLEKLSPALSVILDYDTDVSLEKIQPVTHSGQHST

EC50 (D(2) dopamine receptor [1]) | Ki (D(2) dopamine receptor [2]) | Ki (D(1A) dopamine receptor) [nM] | IA [3] | Structure (SMILES)
 |  |  | 101% and 98% | NC[C@@H]1O[C@H](c2ccccc2)Cc2c1ccc(O)c2O (stereo in doubt; form 1) [listing 2 of 2 here]
 |  |  | 98% and 101% | NC[C@@H]1O[C@H](c2ccccc2)Cc2c1ccc(O)c2O (stereo in doubt; form 2) [listing 2 of 2 here]
> 10 µM | > 10000 nM |  |  | NC[C@H]1O[C@@H](c2ccccc2)Cc2c1ccc(O)c2O

The next lines start with the compound.

Structure (SMILES) | EC50 (D(2) dopamine receptor [1]) | Ki (D(2) dopamine receptor [2]) | Ki (D(1A) dopamine receptor) [nM] | IA [3]
NC[C@@H]1O[C@H](c2ccccc2)Cc2c1ccc(O)c2O (stereo in doubt; form 2) [listing 1 of 2 here] | 10.2 µM and 3.91 µM | 807 nM and 776 nM |  | 
NCC1OCCc2c1ccc(O)c2O (stereo not given) [listing 1 of 3 here] | 2.85 µM | 4610 nM | 1030 | 
NC[C@@H]1O[C@H](c2ccccc2)Cc2c1ccc(O)c2O (stereo in doubt; form 1) [listing 1 of 2 here] | 3.91 µM and 10.2 µM | 776 nM and 807 nM |  | 
NCC1OCCc2c1ccc(O)c2O (stereo not given) [listing 2 of 3 here] | 2.85 µM | 4610 nM | 1030 | 
NCC1OCCc2c1ccc(O)c2O (stereo not given) [listing 3 of 3 here] |  |  |  | 96%

Reference: ChEMBL document CHEMBL1125128, “(1R,3S)-1-(aminomethyl)-3,4-dihydro-5,6-dihydroxy-3-phenyl-1H-2-benzopyran: a potent and selective D1 agonist” (J Med Chem, 1990)
